High-throughput results: PubChem BioAssay, several laboratories
DAGLB inh – blocks human DAGLB lipase activity; hit rate 0.059% among 340,000; AID 504411; HEK293T DAGLB membrane lysate, EnzChek fluorogenic substrate; inhibition, % at 5.17 µM; in the data active means inhibition above about 34%;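 further: 0% = enzyme with vehicle and 100% = wells lacking enzyme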
HTR5A inv ag – inverse agonist of human HTR5A in OPRM1-OPRD1 counter-screen; P47898; HTR5A cell line, luminescence, inverse agonism; inhibition, % at 9.3 µM; hit rate 0.083% among 340,000; AID 504634; in the data active means inhibition mostly above about 23%, no sharp cut-off; inactive means mostly below about 18%;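 further: 0% = cells with DMSO and 100% = no-cell wells with DMSO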
MOR-DOR ag – OPRM1-OPRD1 heterodimerization agonism; P35372+P41143; cells, luminescence; activation, % at 9.3 µM; hit rate 0.3% among 340,000; AID 504326; in the data active means activation above about 18%;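 further: 0% = vehicle-treated cells and 100% = reference agonist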
OPRM1-OPRD1 inv – inverse agonist of human OPRM1-OPRD1 heterodimerization; inhibition, % at 9.3 µM; hit rate 0.21% among 340,000; cell-based MOR-DOR heterodimer luminescence, inverse agonism; in the data active means inhibition above about 22%, passing the limit was not always enough;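 further: 0% = cells with DMSO and 100% = wells without cells with DMSO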
Arr AP2 block – human beta-arrestin and AP2 interaction inhibition. FITC-arrestin peptide / GST-AP2 beads, flow cytometry; AP2 beta2 appendage carries R879A mutation. inhibition, % at 10 µM. hit rate 0.31% among 340,000. AID 504490;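 active means inhibition above a set limit, near 3 SD of compounds lacking own fluorescence, cut at about 54% in these data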;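 further: plate controls were DMSO wells for no effect and 5 µM unlabelled arrestin peptide for full effect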
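System: GST-AP2 R879A glutathione beads. Medium: PBS with 0.05% Tween 20 and 0.1% BSA. Also added: FITC-arrestin peptide, 50 nM. Incubation: 12 min plus 1 h, RT. Measured by: high-throughput flow cytometry of beads, ex 488, em 535 nm. Evaluation: percent drop in bead-associated FITC signal.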
HTR5A ag – counter-screen for OPRM1-OPRD1 agonists: human HTR5A agonism; hit rate 0.61% among 340,000; P47898; AID 504692; activation, % at 9.3 µM; HTR5A agonist assay, luminescence, cell-based; in the data active means activation mostly above about 9.5%, no sharp cut-off; inactive means mostly below about 7.6%;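 further: 0% = cells with vehicle only and 100% = reference agonist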
Arr-AP2 CP1 – inhibitors of human beta-arrestin and AP2 interaction | shares compounds with Arr AP2 block | GST-AP2 beads, FITC arrestin peptide binding, flow cytometry; GST-fused beta2-adaptin appendage, R879A mutant | inhibition, % at 10 µM | hit rate 2% among 1,300;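 active means inhibition above a set limit, roughly 3 SD of non-fluorescent compound noise, cut at about 38% in these data; inactive means inhibition at or below that limit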;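 further: loss of bead fluorescence from 50 nM FITC arrestin peptide bound to appendage; 0% = negative control wells and 100% = excess unlabelled arrestin peptide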
Target sequence (P63010 whole entry, looked up, the tested form may be a part, one chain of several): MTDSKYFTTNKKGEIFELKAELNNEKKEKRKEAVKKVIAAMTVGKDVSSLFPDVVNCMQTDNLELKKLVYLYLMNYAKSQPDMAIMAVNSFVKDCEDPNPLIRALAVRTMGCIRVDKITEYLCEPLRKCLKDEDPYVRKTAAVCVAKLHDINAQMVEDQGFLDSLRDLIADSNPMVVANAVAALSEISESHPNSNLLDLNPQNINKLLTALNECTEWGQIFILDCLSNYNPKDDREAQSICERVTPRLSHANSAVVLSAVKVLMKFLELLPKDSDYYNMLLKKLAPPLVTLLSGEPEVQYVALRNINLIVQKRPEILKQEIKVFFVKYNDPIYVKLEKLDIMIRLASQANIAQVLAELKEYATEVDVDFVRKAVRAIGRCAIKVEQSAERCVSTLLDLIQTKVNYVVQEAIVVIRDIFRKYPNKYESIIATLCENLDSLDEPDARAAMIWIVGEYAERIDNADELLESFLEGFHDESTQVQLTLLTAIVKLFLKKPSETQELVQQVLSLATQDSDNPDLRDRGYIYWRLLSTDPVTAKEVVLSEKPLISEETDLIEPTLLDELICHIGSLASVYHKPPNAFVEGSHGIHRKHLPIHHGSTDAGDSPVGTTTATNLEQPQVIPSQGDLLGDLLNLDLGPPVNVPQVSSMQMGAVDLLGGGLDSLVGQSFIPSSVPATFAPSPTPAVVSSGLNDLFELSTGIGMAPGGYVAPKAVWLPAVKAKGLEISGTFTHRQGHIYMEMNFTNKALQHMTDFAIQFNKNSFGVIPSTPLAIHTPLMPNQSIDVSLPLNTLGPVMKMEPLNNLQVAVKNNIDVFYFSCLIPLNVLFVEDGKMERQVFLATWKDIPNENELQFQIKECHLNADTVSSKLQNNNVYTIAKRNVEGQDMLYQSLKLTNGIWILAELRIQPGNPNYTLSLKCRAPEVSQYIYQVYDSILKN
GST GSH counter – GST-GSH bead binding interference, counter-screen; GST-fluorescein binding to GSH beads, fluorescence; inhibition, % at 10 µM; hit rate 2% among 1,300; shares compounds with Arr AP2 block;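 active means inhibition above 50%, about 3 SD of the inhibition seen with non-fluorescent compounds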;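 further: fluorescein maleimide labelled GST captured on 4 micron glutathione beads; higher means more loss of bead fluorescence from quenching or blocked binding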
* = called active by the depositor. Not all results are given here.

`O=C(NCc1cccc(F)c1)C1CCC(=O)N(CCc2cccc(F)c2)C1` (stereo unspecified) gave DAGLB inh 1, HTR5A inv ag -10, MOR-DOR ag -3, OPRM1-OPRD1 inv 13, Arr AP2 block -5, HTR5A ag 3 and Arr-AP2 CP1 -16.
Screening O=C(c1ccco1)N1CCCC(N2CCN(c3ccccc3F)CC2)C1 (stereo unspecified) returned DAGLB inh -1, HTR5A inv ag 5, MOR-DOR ag 0, OPRM1-OPRD1 inv 0, Arr AP2 block -16 and HTR5A ag 4.
Screening C[C@@H]1CN([C@@H](C)CO)C(=O)CCCn2nncc2CO[C@H]1CN(C)Cc1ccc2cccnc2c1 returned DAGLB inh -2.
Cc1c(NC(=S)/C=C2\N(C)c3ccccc3C2(C)C)c(=O)n(-c2ccccc2)n1C was read as DAGLB inh 2, HTR5A inv ag -26, MOR-DOR ag -2, OPRM1-OPRD1 inv 12, Arr AP2 block 1 and HTR5A ag 2.
`Cc1ccc([C@H]2C[C@@H](O)[C@H](n3cc(C4CC4)nn3)CN2C(=O)c2cccs2)cc1` gave DAGLB inh 0.
`CCOc1ccc(C(=O)SC2=NCCS2)cc1` gave DAGLB inh 0, HTR5A inv ag 2, MOR-DOR ag 1, OPRM1-OPRD1 inv -4, Arr AP2 block 27 and HTR5A ag 0.
`CCc1ccccc1NC(=O)CCC(=O)N1CCN(C(C)=O)CC1` gave DAGLB inh 0.
For O=C(CN1CCOCC1)Nc1cccc(Cl)c1Cl the results were DAGLB inh 2, HTR5A inv ag -1, MOR-DOR ag 0, OPRM1-OPRD1 inv 0, Arr AP2 block 4 and HTR5A ag 0.
Screening C[C@H](CO)N1C[C@H](C)[C@@H](CN(C)Cc2ccncc2)OCc2cnnn2CCCC1=O returned DAGLB inh -2.
For CSc1nc2ncncc2[nH]1 the results were DAGLB inh 1, HTR5A inv ag 7, MOR-DOR ag -3, OPRM1-OPRD1 inv 16, Arr AP2 block 3 and HTR5A ag -2.
COc1ccc2[nH]c3c(c2c1)CCN1C(=O)C(CC(=O)NC/C=C(\C)CCC=C(C)C)C[C@H](C(=O)N(C(C)C)C(C)C)[C@@]31C (stereo partly specified) was read as DAGLB inh -6, HTR5A inv ag -7, MOR-DOR ag 0, OPRM1-OPRD1 inv 1, Arr AP2 block -3 and HTR5A ag 2.
COc1ccc(CCN(Cc2cc3cccc(C)c3[nH]c2=O)C(=O)NC2CCCCC2)cc1OC was read as DAGLB inh 2, HTR5A inv ag -7, MOR-DOR ag -2, OPRM1-OPRD1 inv 10, Arr AP2 block 9, HTR5A ag 3, Arr-AP2 CP1 -2 and GST GSH counter -5.
`COc1ccccc1OCC(=O)N/N=C(\C)c1ccc2ccccc2c1` gave DAGLB inh 2.
`Cc1sc2nc(CSCC(=O)NC3(C#N)CCCCC3)[nH]c(=O)c2c1C` gave DAGLB inh 1, HTR5A inv ag 8, MOR-DOR ag -4, OPRM1-OPRD1 inv 16, Arr AP2 block -7 and HTR5A ag 0.
Screening COc1ccc(CN2CCN(C(=O)c3ccc(S(=O)(=O)NCc4ccco4)cc3)CC2)cc1F returned DAGLB inh 0, HTR5A inv ag -7, MOR-DOR ag -1, OPRM1-OPRD1 inv 6, Arr AP2 block -6, HTR5A ag 2, Arr-AP2 CP1 0 and GST GSH counter -10.
